Source: PubChem BioAssay
CDK5 inh – CDK5/p35 (human) kinase inhibition; Q00535+Q15078; Recombinant CDK5/p35, ADP-Glo luminescence, 60 min; inhibition, % at 10 µM; 0.01% of 330,000 active; AID 488839;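 active means highest replicate inhibition of at least 50% and at least 75% of replicates reaching 50%; inconclusive means only one of the two criteria met; inactive means both criteria failed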
Cneo AK release – causes C. neoformans cell lysis. 0.2% of 360,000 active. lysis activity, % at 15 µM. adenylate kinase release luminescence, 4 h; normalised: neutral wells 0, clomiphene wells 100;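 active means mean lysis activity across replicates of at least 80%, whatever share of replicates individually reach that level; inactive means mean lysis activity below 80%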
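Material: C. neoformans cells; Schedule: 4 h static compound exposure, 37 °C, read 1 h post-reagent; Measured by: adenylate kinase release luminescence; Read-out: signal increase indicating cell lysis; Controls: Clomiphene as positive lysis control.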
INS-1E GSIS act – primary screen for activators of insulin secretion dependent on glucose, INS-1E cells, GLuc reporter luminescence. INS-1E GLuc reporter insulin secretion, 2-3 h. activation, % at 16.6 µM. 0.61% of 370,000 active;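 active means lowest replicate activation of at least 40%, so every replicate reaches that level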
PAX8 reporter – PAX8 transcriptional activity inhibition; 1.2% of 360,000 active; inhibition, % at 12.6 µM; RMG-I TPO-luciferase reporter, SteadyGlo, 24 h;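 active means mean replicate inhibition at least 60% with every replicate also reaching 60%; inconclusive means only one of the two criteria is met; inactive means mean below 60% and not all replicates reaching 60%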;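 further: luciferase light reporting Pax8 driven TPO promoter activity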
HIV Env fusion – blocks HIV Env-driven cell-cell fusion; inhibition, % at 12.3 µM; HeLa-JRFL Env/CEM21 cell fusion, luciferase; 1.1% of 360,000 active; AID 651610;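 active means mean replicate inhibition score of at least 50 and every replicate individually at or above 50; inconclusive means only one of the two criteria met; inactive means mean below 50 and not all replicates reaching 50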
dFosB act-1 – activators of mouse delta FosB homodimer; AID 493131; activation, % at 25 µM; P13346; 0.99% of 340,000 active; purified delta FosB, TAMRA-CDK5 oligo fluorescence polarization; percent of positive-control signal above neutral wells;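 active means mean activation above about 17%, with every replicate also reaching it, limit read from the data, passing the limit was not always enough; inconclusive means only one of the two conditions met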
Target sequence (P13346 whole entry, looked up): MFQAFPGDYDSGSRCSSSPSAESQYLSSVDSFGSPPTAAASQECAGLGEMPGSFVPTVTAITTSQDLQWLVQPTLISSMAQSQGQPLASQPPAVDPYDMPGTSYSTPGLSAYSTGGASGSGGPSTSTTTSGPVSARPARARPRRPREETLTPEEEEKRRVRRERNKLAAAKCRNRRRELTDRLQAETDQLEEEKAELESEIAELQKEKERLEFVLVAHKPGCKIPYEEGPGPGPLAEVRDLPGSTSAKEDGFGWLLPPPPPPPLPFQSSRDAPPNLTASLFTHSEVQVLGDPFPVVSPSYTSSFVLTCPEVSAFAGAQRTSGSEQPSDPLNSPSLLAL
dFosB act-2 – enhances mouse delta FosB homodimer binding to DNA. shares compounds with dFosB act-1. purified delta FosB, TAMRA-CDK5 oligo fluorescence polarization; normalised: neutral wells 0, positive control 100. activation, % at 24.9 µM. 2,400 tested, under 10 active. AID 588690;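 active means highest replicate activation at or above 34% and every replicate reaching that threshold; inconclusive means meets only one of the two criteria; inactive means meets neither criterion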;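 further: higher polarization means more probe DNA bound by delta FosB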
Numbers stand for hits; . = inactive; ? = inconclusive; / = not tested or not shown; ! = a repeat was not active. Only some compounds are listed: those with a hit (about 2.9% of all), similar ones and a draw of the others.

SMILES	CDK5 inh	Cneo AK release	INS-1E GSIS act	PAX8 reporter	HIV Env fusion	dFosB act-1	others
O=C(NC1CCCC1)N1CC2(C1)[C@@H](c1ccccc1)[C@@H](CO)N2CC1CCCC1	/	/	.	.	.	/
Cc1ccc(NC(=O)[C@H](NC(=O)[C@@H]2Cc3ccccc3CN2)c2ccccc2)c(C)c1	.	.	.	.	.	.
COc1ccc(-c2ccc3n(c2=O)C[C@@H]2[C@@H](CO)[C@H](C(=O)N4CCOCC4)[C@H]3N2C)cc1	/	.	.	/	/	/
COC(=O)c1ccc(NC(=O)c2sc3nc(-c4ccccc4)cn3c2C)cc1	.	.	/	/	.	26	dFosB act-2=.
O=C(N/N=C/c1ccc(-c2cccc([N+](=O)[O-])c2)o1)c1ccccc1O	.	/	.	.	.	22	dFosB act-2=.
CC(=O)Nc1ccc(NC(=O)CSc2nnc(NC(=O)Cc3ccc(F)cc3)s2)cc1	.	.	.	/	/	24	dFosB act-2=.
O=C(CC1CC1)N1CC(=O)N2[C@H](CO)[C@H](c3ccc(C#Cc4cccc(F)c4)cc3)[C@@H]2C1	/	/	.	/	/	/
C[C@H]1CCCCO[C@H](CN(C)S(=O)(=O)c2cccs2)[C@@H](C)CN([C@@H](C)CO)C(=O)c2cc(N(C)C)ccc2O1	/	.	.	.	.	/
C[C@@H]1CN([C@H](C)CO)C(=O)c2c(c3ccccc3n2C)-c2ccccc2CO[C@H]1CN(C)Cc1ccc(Cl)c(Cl)c1	/	/	.	.	/	/
COc1ccc(NC(=O)c2ccc(Cl)nc2)cc1S(=O)(=O)N1CCOCC1	.	.	/	.	.	.
Cc1cc(Nc2ccc(C)c(C)c2)c2ccccc2n1	.	.	.	.	.	.
Cc1cccc(C)c1NC(=O)CSc1nc(C2CC2)nc2ccccc12	.	.	.	.	.	20	dFosB act-2=.
COc1ccc(NC(=O)Nc2ccc3c(c2)C(=O)N([C@@H](C)CO)C[C@H](C)[C@@H](CN(C)S(=O)(=O)c2ccc(F)cc2)O3)cc1	/	.	.	.	.	/
O=C(Cn1cnc2c(nnn2-c2ccccc2)c1=O)NCc1ccc(F)cc1	.	.	.	.	.	19.1	dFosB act-2=.
O=C(CN1CCOCC1)NCC[C@H]1CC[C@H](NC(=O)Nc2ccc(Cl)cc2)[C@H](CO)O1	/	.	.	.	.	/
CC(C)CN(C(=O)COC(=O)/C=C/c1cccs1)c1c(N)n(Cc2ccccc2)c(=O)[nH]c1=O	.	/	44	.	.	34	dFosB act-2=.
N#Cc1ccc(C23CC4(C2)[C@H](CN(CC2CCCCC2)[C@@H]4c2ccccc2)C3c2ccc(Cl)nc2)cc1 (stereo not given in full)	.	.	.	.	.	24.8	dFosB act-2=.
c1ccc(CN2c3ccccc3-c3nc4ccccc4n3C2c2ccccn2)cc1 (stereo not given)	.	.	/	.	.	.
Cc1cc(NC(=O)CSc2nc(CCC3CCCC3)nc3ccccc23)no1	.	.	/	.	.	47	dFosB act-2=.
Cc1cc2ccccn2c1C(=O)c1cccc([N+](=O)[O-])c1	.	/	.	.	.	.
O=C(C[C@@H]1CC[C@H](NC(=O)c2ccc3c(c2)OCO3)[C@@H](CO)O1)NCc1ccc(Cl)cc1	/	.	.	.	.	/
CC(=O)Nc1ccc(NC(=O)CSc2nnc(NC(=O)C3CC3)s2)cc1	.	.	.	.	.	28	dFosB act-2=.
COc1ccc2cc(C(=O)Nc3ccc(F)cc3)sc(=O)c2c1OC	.	.	/	/	.	34	dFosB act-2=.
CCOc1cc(S(=O)(=O)n2cc(-c3ccc(F)cc3)c(N)n2)cc(OCC)c1OCC	.	.	.	/	/	.
COc1ccc(-c2noc(N3CCC(C(=O)N4CCN(c5ccccn5)CC4)CC3)n2)cc1	.	.	.	/	63	.
SMILES	CDK5 inh	Cneo AK release	INS-1E GSIS act	PAX8 reporter	HIV Env fusion	dFosB act-1	others
COCc1cc(CN2CCCC2)c(O)c2ncccc12	.	.	.	/	/	.
O=C(N/N=C/c1cccnc1)c1ccc(NC(=O)c2ccc(Cl)cc2)cc1	.	.	.	.	.	42	dFosB act-2=.
CCCNC(=O)[C@@H]1[C@@H](CO)[C@@H]2Cn3c(ccc(-c4cccc(OC)c4)c3=O)[C@H]1N2CC	/	/	.	/	/	/
CCOc1cc(/C=N/NC(=O)Cn2nc([N+](=O)[O-])cc2C)ccc1OCc1ccc(F)cc1	.	.	/	/	/	35	dFosB act-2=.
O=C(CCc1nc2ccccc2c(=O)[nH]1)Nc1nnc(SCc2ccc(F)cc2)s1	.	/	.	.	.	90	dFosB act-2=.
CCOC(=O)c1c(NC(=O)COC(=O)Cn2c(C)nc3ccccc32)sc2c1CCCC2	/	.	.	.	.	38.7	dFosB act-2=.
COc1ccc2cc3c(N)nn(C(=O)c4cccc(F)c4)c3nc2c1	.	/	.	.	?	51	dFosB act-2=.
COc1ccc(CN(C)C[C@@H]2OCCCC[C@H](C)Oc3ccc(NS(=O)(=O)c4cn(C)cn4)cc3C(=O)N([C@@H](C)CO)C[C@H]2C)cc1	/	.	.	.	.	/
Cc1cc(C)c2nc3nc(C)c(C)cc3c(N)c2c1	.	/	.	.	.	26	dFosB act-2=.
N#Cc1ccc(-c2ccc3c(c2)[C@@H]2[C@@H](CCN2C(=O)C2CCC2)[C@@H](CO)N3)cc1	/	/	.	/	/	/
COc1ccc2cc3[n+](cc2c1OC)CCc1cc2c(cc1-3)OCO2	.	.	.	.	?	36.4!	dFosB act-2=.
Cc1nn(CC(=O)NCCc2cccs2)c(=O)c2cc3ccccc3n12	.	.	.	.	.	26.4	dFosB act-2=.
COC(=O)Cc1ccc(NC(=O)c2ccc(NC(=O)c3ccco3)cc2)cc1	.	/	.	.	.	34.1	dFosB act-2=.
Cc1ccc(-c2cc(C(=O)N/N=C/c3ccc(Cl)cc3)n[nH]2)o1	.	.	.	.	.	27	dFosB act-2=.
COCC(=O)N1[C@H](C#N)[C@@H](c2ccccc2C2=CCCCC2)[C@@H]1CO	/	/	.	/	/	/
COc1ccc(C(=O)COC(=O)CN2C(=O)c3ccccc3C2=O)c(OC)c1	.	.	.	.	.	19
NC(=O)Cn1cc(/C=N/NC(=O)c2ccc(Cn3cc(Cl)cn3)o2)c(-c2ccccc2)n1	.	.	.	.	.	36	dFosB act-2=.
Cc1ccc(Oc2nc3ccccn3c(=O)c2/C=C(\C#N)C(=O)Nc2c(C)n(C)n(-c3ccccc3)c2=O)cc1	.	/	.	.	.	.
CC(C)NC(=O)N(C)C[C@@H]1Oc2ccc(NS(=O)(=O)c3cccs3)cc2CC(=O)N([C@@H](C)CO)C[C@H]1C	/	.	.	.	.	/
O=C(C[C@H]1CC[C@@H](NS(=O)(=O)c2ccc(F)cc2)[C@@H](CO)O1)NCCN1CCCCC1	/	.	.	.	.	/
Cc1c(C(=O)OC/C(O)=C(\C#N)c2nc3ccccc3[nH]2)oc2ccccc12	.	.	.	.	.	45	dFosB act-2=.
O=C(O)Cc1ccc(NC(=O)c2ccc(NC(=O)c3ccco3)cc2)cc1	.	.	/	/	.	.
